Each block holds one compound with its values, some of them ahead of it.
Assays:
[1] = HPLC assay for stability of retinal in culture media; type: physicochemical; settings: 10 μM retinal in RPMI 1640 plus 15% fetal bovine serum, 37°C, day 6, no cells
Outline: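 Retinal (10 μM) incubated in cell-free RPMI 1640 with 15% FBS at 37°C for six days. Media sampled every 24 h and extracted with 50% butanol:50% acetonitrile (v/v): vortexed 60 s, centrifuged 2 min at 16,000 × g. Organic layer diluted 1:5 in acetonitrile and run on reverse-phase C18 HPLC. Retinal and retinoic acid detected at 360 nm (retention 10.0 and 7.7 min).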

HL-60 cells [2] = test: HL-60 cell differentiation assay; type: cell-based, human
Outline: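 HL-60 cells grown in RPMI-1640 with 15% FBS, 50 U/mL penicillin and 0.5 mg/mL streptomycin; subcultured and treated at 2 × 10^5 cells/mL. Test compound added in DMSO or ethanol, with no media change or washout; 1 μM retinoic acid used as a reference retinoid. Aliquots mixed 1:1 with a solution of 1.0% BSA, 0.2% NBT and 1.0 μg/mL TPA, then incubated 45 min at 37°C. Purple-precipitate-positive cells scored by bright-field microscopy in a counting chamber; two observers each counted two fields of ≥200 cells per well.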

L1210/CPA cells = settings: 50 μM DEAB in vitro; cited from earlier work
mouse ALDH1A1 = biological target: T1, mouse ALDH1A1 (Mus musculus, UniProt P24549); type: biochemical; settings: IC50 of DPAB, substrate propanal, 1 mM NAD, pH 8.4, mean ± average deviation
T1 sequence (P24549 1-501): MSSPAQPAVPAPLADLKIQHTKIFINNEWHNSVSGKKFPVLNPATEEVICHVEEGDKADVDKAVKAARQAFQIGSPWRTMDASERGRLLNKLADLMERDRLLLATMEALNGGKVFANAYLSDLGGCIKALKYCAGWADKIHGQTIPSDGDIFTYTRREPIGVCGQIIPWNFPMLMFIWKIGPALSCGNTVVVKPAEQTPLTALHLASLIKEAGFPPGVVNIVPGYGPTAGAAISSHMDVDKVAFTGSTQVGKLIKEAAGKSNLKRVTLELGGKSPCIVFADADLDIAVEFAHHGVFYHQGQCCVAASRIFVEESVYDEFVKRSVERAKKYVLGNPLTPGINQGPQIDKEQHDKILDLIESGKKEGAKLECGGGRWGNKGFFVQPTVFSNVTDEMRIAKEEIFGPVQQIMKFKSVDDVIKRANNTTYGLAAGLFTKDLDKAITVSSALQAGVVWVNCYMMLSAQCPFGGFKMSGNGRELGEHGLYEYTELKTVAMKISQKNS

HL-60 cells [3] = test: HL-60 cell survival by Trypan blue dye exclusion; type: cell-based, human; settings: up to 144 hours
Outline: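 HL-60 cells grown in RPMI-1640 with 15% FBS and penicillin/streptomycin, seeded at 2 × 10^5 cells/mL. Exposed to test compound (in DMSO or ethanol) for up to 144 h without media replacement or washout. Survival assessed by Trypan blue dye exclusion.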

ALDH1A1 = settings: dipropyl vs diethyl analog; cited from earlier work
human ALDH1A1 = biological target: T2, human ALDH1A1 (Homo sapiens, UniProt P00352); type: biochemical; settings: IC50 of DPAB, substrate propanal, 1 mM NAD, pH 8.4, mean ± average deviation
T2 sequence (P00352 1-501): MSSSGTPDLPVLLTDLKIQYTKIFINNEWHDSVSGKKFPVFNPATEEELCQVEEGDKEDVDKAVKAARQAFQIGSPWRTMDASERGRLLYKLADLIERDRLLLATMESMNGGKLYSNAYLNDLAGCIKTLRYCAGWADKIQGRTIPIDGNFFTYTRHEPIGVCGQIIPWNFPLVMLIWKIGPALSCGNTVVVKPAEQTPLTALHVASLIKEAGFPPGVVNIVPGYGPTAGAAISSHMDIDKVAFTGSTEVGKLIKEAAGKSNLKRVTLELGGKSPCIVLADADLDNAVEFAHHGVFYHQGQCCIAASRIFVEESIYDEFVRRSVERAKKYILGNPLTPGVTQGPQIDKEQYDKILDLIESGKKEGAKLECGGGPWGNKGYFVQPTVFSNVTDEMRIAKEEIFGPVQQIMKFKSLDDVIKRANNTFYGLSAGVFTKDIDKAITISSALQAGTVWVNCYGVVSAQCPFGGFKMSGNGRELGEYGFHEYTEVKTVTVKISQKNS

Retinal oxidized to retinoic acid in culture media [1]: less than 1%
Structure (SMILES): CC1=C(/C=C/C(C)=C/C=C/C(C)=C/C=O)C(C)(C)CCC1 [all-trans retinal]
Differentiation expressed as equivalent retinoic acid concentration (HL-60 cells [2]; exposure to 1 μM for 96 hours): 0.05 to 0.1 µM

Structure (SMILES): CCN(CC)c1ccc(C=O)cc1 [DEAB, 4-(N, N-diethylamino) benzaldehyde]
Effect on resistance of L1210/CPA cells to 4-HC (L1210/CPA cells): abolished the tumor cells' resistance to 4-HC

Structure (SMILES): CC1=C(/C=C/C(C)=C/C=C/C(C)=C/C(=O)O)C(C)(C)CCC1 [retinoic acid, all-trans retinoic acid]
Cells differentiated to granulocytes (positive NBT staining) (HL-60 cells [2]; continuous exposure to 1 μM for 96 hours): ~40%

IC50 (mouse ALDH1A1): 0.04 ± 0.01 µM
IC50 (human ALDH1A1): 0.14 ± 0.04 µM
Structure (SMILES): CCCN(CCC)c1ccc(C=O)cc1 [DPAB, 4-(N,N-dipropylamino)benzaldehyde]
Effect on cell viability (HL-60 cells [3]): nor did it affect cell viability
Effect on induction of differentiation by retinoic acid (HL-60 cells [2]; 1 μM retinoic acid + 50 μM DPAB): did not alter the induction of differentiation by retinoic acid
Efficacy for inhibition of ALDH1A1 relative to DEAB (ALDH1A1): 10 fold
